The values below come from ChEMBL document CHEMBL5226332, “Amino-Substituted 3-Aryl- and 3-Heteroarylquinolines as Potential Antileishmanial Agents” (J Med Chem, 2021).

Type in all cases: ADME, organism-based
Common to all, as to conditions: in vivo

A short description of data set [1]: Volume of distribution in BALB/c mouse at 10 mg/kg, iv measured after 24 hrs by LC/MS analysis. In a few lines:
(§1)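 Mice given one 10 mg/kg dose by IV, oral or IP route; parent and monomethyl metabolite measured in plasma. Oral dose given in 10/10/40/39 EtOH/PG/PEG400/PBS (pH 7.4) plus 1% w/v HβCD. Vd is steady-state for IV and apparent for the other routes.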

The nature of data set [2]: AUC in BALB/c mouse at 10 mg/kg, iv measured after 24 hrs by LC/MS analysis. On the set-up: dose 10 mg/kg, time 24 hrs, route iv. The essentials:
as §1

Data set [3] can be described thus: Cmax in BALB/c mouse at 10 mg/kg, iv measured after 24 hrs by LC/MS analysis. On the set-up: time 24 hrs, dose 10 mg/kg, route iv. In a few lines:
as §1

The nature of data set [4]: Cmax in BALB/c mouse at 10 mg/kg, po measured after 24 hrs by LC/MS analysis. On the set-up: dose 10 mg/kg, time 24 hrs, route po. In a few lines:
as §1

A short description of data set [5]: Tmax in BALB/c mouse at 10 mg/kg, po measured after 24 hrs by LC/MS analysis. In a few lines: as §1
A short description of data set [6]: AUC in BALB/c mouse at 10 mg/kg, po measured after 24 hrs by LC/MS analysis. Also on record: time 24 hrs, dose 10 mg/kg, route po. In a few lines:
as §1

A short description of data set [7]: Cmax in BALB/c mouse at 10 mg/kg, ip measured after 24 hrs by LC/MS analysis. On the set-up: dose 10 mg/kg, time 24 hrs, route ip. The essentials: as §1
Data set [8] is described as follows: AUC in BALB/c mouse at 10 mg/kg, ip measured after 24 hrs by LC/MS analysis. On the set-up: dose 10 mg/kg, time 24 hrs, route ip. The essentials: as §1

`CN(C)c1ccc2cc(-c3cc(Cl)cc(Cl)c3)c(N)nc2c1` registered a volume of distribution (Vd) in data set [1] of 25.9 L/kg. In data set [2], the AUC was found to be 3.91 µM·h. For the same compound, the Cmax in data set [3] came to 741 nM.
As to `CN(C)c1ccc2cc(-c3cn(C)c4ccccc34)c(N)nc2c1`, the maximum concentration (Cmax) in data set [4] is 1000 nM; in data set [7] it was 3170 nM; in data set [3] it was 2840 nM. For the same compound, in data set [1], the Vd was determined as 9.88 L/kg. Moreover, in data set [5], the time to peak (Tmax) turned out to be 6 min. Also, the AUC came out at 0.921 µM·h in data set [6], 5.95 µM·h in data set [2] and 3.81 µM·h in data set [8].

As a reminder, the Vd is a proportionality between amount in the body and measured concentration, not a real space. Higher therefore signals extensive tissue distribution. Usually AUC stands for the area under the concentration-time curve, a measure of exposure. Low values mean less exposure, high ones more exposure. As usually defined, the Cmax is the highest concentration seen after dosing. For orientation: Tmax means the time from dosing to the highest level.
